# Results: ChEMBL document CHEMBL1132728, “Inhibition of Escherichia coli glucosamine synthetase by novel electrophilic analogues of glutamine--comparison with 6-diazo-5-oxo-norleucine” (Bioorg Med Chem Lett, 2000)
# What was measured:
# [1] = Second order rate constant ([…]) with Escherichia coli glucosamine synthetase
# Method in brief: (§1)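 E. coli glucosamine synthetase was preincubated 15 min at 37 °C in 100 mM potassium phosphate, pH 7.5, with 10 mM fructose-6-phosphate and 50 mM KCl, then inhibitor was added. Timed aliquots were diluted 40-fold into the same buffer with 6 mM L-glutamine, and residual activity was read by colorimetric glutamate assay. The ln(residual activity)-versus-time plot gave t1/2, and kobs = ln2/t1/2. kobs versus [I] was fitted by Kitz–Wilson to give k+2 and Ki.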
# Escherichia coli [2] = experiment: Limiting rate constant for inactivation of Escherichia coli glucosamine synthetase was determined; method in brief: as §1
# [3] = Steady-state inactivation rate constant for inactivation of Escherichia coli glucosamine synthetase was determined; method in brief: as §1
# [4] = Second order rate constant ([…]) was determined; method in brief: as §1
# [5] = Second order rate constant ([…]) was determined; No inhibition at 200 uM
# [6] = Steady-state inactivation rate constant for inactivation of Escherichia coli glucosamine synthetase was determined; No inhibition at 200 uM
# Escherichia coli [7] = experiment: Limiting rate constant for inactivation of Escherichia coli glucosamine synthetase was determined; No inhibition at 200 uM
Structure (SMILES),K+2/Ki [1],K+2 (Escherichia coli [2]),Ki [3],K+2/Ki [4],K+2/Ki [5],Ki [6],K+2 (Escherichia coli [7])
[N-]=[N+]=CC(=O)CC[C@H](N)C(=O)O [6-DIAZO-5-OXO-L-NORLEUCINE],1170 M⁻¹ s⁻¹,0.7 min⁻¹,9500 nM,,,,
C[S+](C)CC(=O)CC[C@H](N)C(=O)O,,0.12 min⁻¹,370 nM,5330 M⁻¹ s⁻¹,,,
N[C@@H](CCC(=O)CBr)C(=O)O,,0.4 min⁻¹,2700 nM,2500 M⁻¹ s⁻¹,,,
N#CCC[C@H](N)C(=O)O,,,,,No inhibition,No inhibition,No inhibition
CC(=[N+]=[N-])C(=O)CC[C@H](N)C(=O)O,,0.02 min⁻¹,1100 nM,333 M⁻¹ s⁻¹,,,
N[C@@H](CCC(=O)CCl)C(=O)O,,0.19 min⁻¹,62500 nM,50 M⁻¹ s⁻¹,,,
